Activity calls are given as the source filed them.
Columns and labels:
Oryctolagus cuniculus = species on record: Oryctolagus cuniculus; test: Inhibition of arachidonic acid-induced rabbit platelet aggregation by turbidimetric method; type: functional
Method in brief: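 Rabbits (2.5–3.0 kg) bled from the central ear artery into 3.8% trisodium citrate (9:1). PRP was spun at 1800 rpm and PPP at 3600 rpm, 10 min each at room temperature. PRP was stirred at 900 rpm at 37 °C, with compound or 0.5% DMSO vehicle added 5 min before arachidonic acid (200 µM in methods; 100 µM elsewhere). Read-out was percent of AA aggregation.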

Mus musculus [1] = test: Antinociceptive activity in Albino mouse assessed as inhibition of acetic acid-induced abdominal constriction at 100 umol/kg, po treated 1 hr before acetic acid challenge relative to control; type: functional; conditions: Abdomen
Method in brief: (§1)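 Albino mice of both sexes (18–23 g), dosed orally as a suspension in 5% arabic gum in saline. Acetic acid given ip 1 h later. Constrictions counted for 20 min, starting 10 min after injection. Expressed as % inhibition versus vehicle controls. Dose–response over 0.3–100 µmol/kg. Mean ± SEM of n animals; one-way ANOVA, Dunnett, P<0.01.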

Rattus norvegicus [2] = test: Analgesic activity in carrageenan-induced Wistar rat hyperalgesia model assessed as reduction in latency time at 100 umol/kg, ip treated 60 mins before carrageen challenge; type: functional; parameters: scale not given: the % may be the effect or the level left
Method in brief: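 Wistar rats, dosed ip in 1% tween 80 in saline. Carrageenan 1 mg/paw intraplantar in left paw, saline in right, 100 µL each. Left-paw withdrawal latency on 51 ± 0.1 °C plate at 0, 30, 60, 120, 180, 240 min; cut-off 20 s. Hyperalgesia taken as latency at time 0 minus later latency. Mean ± SEM, n=8–10; one-way ANOVA, Dunnett.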

Rattus norvegicus [3] = test: Antiinflammatory activity in Albino rat assessed as inhibition of carrageenan-induced paw edema at 10 umol/kg, ip; type: functional
Method in brief: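 Albino rats of both sexes (150–200 g), dosed as a suspension in 1% tween 80 in saline. 1 h later, 1% carrageenan (0.1 mg/paw) into one hind paw subplantar, saline into the other. Paw volumes by plethysmometer at 3 h; edema is the difference between the paws. Expressed as % inhibition versus vehicle controls.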

Mus musculus [4] = test: Antinociceptive activity in po treated Albino mouse assessed as inhibition of acetic acid-induced abdominal constriction treated 1 hr before acetic acid challenge; type: functional; conditions: Abdomen; method in brief: as §1
Mus musculus [5] = test: Analgesic activity in Swiss mouse assessed as response to thermal stimulation at 100 umol/kg, ip by Hot-plate test; type: functional, organism-based
Method in brief: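 Swiss mice of both sexes, fasted 8 h, water ad libitum; dosed ip in 1% tween in saline. Placed on plate at 55 ± 0.1 °C; paw licking or withdrawal timed. Two control readings 30 min apart set baseline latency; cut-off three times control mean. Latency recorded every 30 min after dosing for 150 min. Mean ± SEM, n=7.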

Mus musculus [6] = test: Antinociceptive activity in Albino swiss mouse assessed as inhibition of formalin induced pain at 100 umol/kg, ip treated 1 hr before formalin challenge; type: functional, organism-based
Method in brief: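 Albino Swiss mice of both sexes (18–25 g), fasted 8 h, dosed ip in 5% arabic gum. 60 min later, 20 µL of 2.5% formalin subplantar in one hind paw. Time spent licking or biting the paw scored at 0–5 min (neurogenic phase) and 15–30 min (inflammatory phase). Mean ± SEM, n=6–12; two-way ANOVA, Bonferroni.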

Rattus norvegicus [7] = test: Antiinflammatory activity in Albino rat assessed as inhibition of carrageenan-induced paw edema at 100 umol/kg, ip; parameters: scale not given: the % may be the effect or the level left

SMILES: Cc1nc2cc3c(cc2c(=O)n1/N=C/c1ccsc1)OCO3
- inhibition (Oryctolagus cuniculus): inactive
- inhibition in vivo at 100 µmol/kg (Mus musculus [1]): 34.7%

SMILES: Cc1nc2cc3c(cc2c(=O)n1/N=C/c1ccc(N(C)C)cc1)OCO3
- Activity (Rattus norvegicus [2]): 50%
- inhibition (Oryctolagus cuniculus): inactive
- inhibition in vivo at 100 µmol/kg (Mus musculus [1]): 43%
- inhibition (Rattus norvegicus [3]): inactive
- ED50 (Mus musculus [4]): 5.4 µmol/kg
- Activity (Mus musculus [5]): inactive
- inhibition (Mus musculus [6]): Active

SMILES: Cc1nc2cc3c(cc2c(=O)n1/N=C/c1ccncc1)OCO3
- inhibition (Oryctolagus cuniculus): inactive
- inhibition in vivo at 100 µmol/kg (Mus musculus [1]): 38.5%

SMILES: Cc1nc2cc3c(cc2c(=O)n1/N=C/c1ccco1)OCO3
- inhibition (Oryctolagus cuniculus): inactive
- inhibition in vivo at 100 µmol/kg (Mus musculus [1]): 16.9%

SMILES: Cc1nc2cc3c(cc2c(=O)n1/N=C/c1ccccn1)OCO3
- inhibition (Oryctolagus cuniculus): inactive
- inhibition in vivo at 100 µmol/kg (Mus musculus [1]): 18.5%

SMILES: Cc1nc2cc3c(cc2c(=O)n1/N=C/c1cccs1)OCO3
- inhibition (Oryctolagus cuniculus): inactive
- inhibition in vivo at 100 µmol/kg (Mus musculus [1]): 10.7%

SMILES: Cc1nc2cc3c(cc2c(=O)n1/N=C/c1ccc(C(C)C)cc1)OCO3
- inhibition (Oryctolagus cuniculus): inactive
- inhibition in vivo at 100 µmol/kg (Mus musculus [1]): 32.9%

SMILES: C/C(=N\n1c(C)nc2cc3c(cc2c1=O)OCO3)c1cccs1
- Activity (Rattus norvegicus [2]): 50%
- inhibition (Oryctolagus cuniculus): inactive
- inhibition in vivo at 100 µmol/kg (Mus musculus [1]): 45.3%
- inhibition (Rattus norvegicus [3]): inactive
- ED50 (Mus musculus [4]; read-out: ED50): 3.5 mg/kg
- Activity (Mus musculus [5]): inactive
- inhibition (Mus musculus [6]): Active

SMILES: Cc1c(N(C)CS(=O)(=O)[O-])c(=O)n(-c2ccccc2)n1C.[Na+] [DIPYRONE SODIUM]
- inhibition in vivo at 100 µmol/kg (Mus musculus [1]): 36%
- ED50 (Mus musculus [4]): 144 µmol/kg

SMILES: COc1ccc2c(c1)c(CC(=O)O)c(C)n2C(=O)c1ccc(Cl)cc1 [INDOMETHACIN]
- Activity (Rattus norvegicus [7]): 61%

SMILES: Cc1nc2cc3c(cc2c(=O)n1/N=C/c1ccccc1)OCO3
- inhibition (Oryctolagus cuniculus): inactive
- inhibition in vivo at 100 µmol/kg (Mus musculus [1]): 17.6%

SMILES: Cc1nc2cc3c(cc2c(=O)n1/N=C/c1cccnc1)OCO3
- inhibition (Oryctolagus cuniculus): inactive
- inhibition in vivo at 100 µmol/kg (Mus musculus [1]): 35.2%

Reference: ChEMBL document CHEMBL1152567, “Synthesis and analgesic profile of conformationally constrained N-acylhydrazone analogues: discovery of novel N-arylideneamino quinazolin-4(3H)-one compounds derived from natural safrole” (2009)
